Source: ChEMBL document CHEMBL3861983, “Synthesis and biological evaluation of the codrug of Leonurine and Aspirin as cardioprotective agents” (Bioorg Med Chem Lett, 2016)
The source made the active and inactive calls.

Tests used:
Assay type in all cases: functional, cell-based
H9c2 [1] = assay: Cardioprotective activity against hypoxia-induced cytotoxicity in rat H9c2 cells assessed as increase in cell viability at 1 uM preincubated for 8 hrs followed by H2O2 addition for 2 hrs by MTT assay
Procedure, shortened: (§1)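 H9c2 cells were pretreated with compound for 8 h, then exposed to H2O2 (40 mM) in culture medium for 2 h. Viability was read by MTT at 0.1, 1, 10 and 100 μM, relative to untreated control and H2O2-only model groups. Values are mean ± SEM of more than three independent experiments.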

[2] = Cardioprotective activity against hypoxia-induced oxidative stress in rat H9c2 cells assessed as antioxidant activity by measuring reduction in MDA levels at 1 uM preincubated for 8 hrs followed by H2O2 addition for 2 hrs by spectrophotometry
Procedure, shortened: (§2)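 H9c2 cells were pretreated with compound for 8 h, then given H2O2 (40 mM) in medium for 2 h. Measured read-outs were LDH leakage into the culture supernatant, MDA level, and SOD and catalase activities. Values are mean ± SEM of more than three independent experiments, versus model and control groups.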

[3] = Cardioprotective activity against hypoxia-induced oxidative stress in rat H9c2 cells assessed as antioxidant activity by measuring increase in SOD activity at 1 uM preincubated for 8 hrs followed by H2O2 addition for 2 hrs by spectrophotometry; procedure, shortened: as §2
[4] = Cardioprotective activity against hypoxia-induced oxidative stress in rat H9c2 cells assessed as antioxidant activity by measuring increase in catalase activity at 1 uM preincubated for 8 hrs followed by H2O2 addition for 2 hrs by spectrophotometry; procedure, shortened: as §2
[5] = Cardioprotective activity against hypoxia-induced oxidative stress mediated inflammation in rat H9c2 cells assessed as suppression of TNF-alpha in supernatant at 1 uM preincubated for 8 hrs followed by H2O2 addition for 2 hrs by ELISA
Procedure, shortened: (§3)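 TNF-α, IL-6 and IL-1β in the culture supernatant were quantified with ELISA kits. H9c2 cells were pretreated with compound for 8 h, then given 2 h H2O2 (40 mM). Values are mean ± SEM of more than three independent experiments, versus the H2O2 model group.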

[6] = Cardioprotective activity against hypoxia-induced oxidative stress mediated inflammation in rat H9c2 cells assessed as suppression of IL-1beta in supernatant at 1 uM preincubated for 8 hrs followed by H2O2 addition for 2 hrs by ELISA; procedure, shortened: as §3
[7] = Cardioprotective activity against hypoxia-induced oxidative stress mediated inflammation in rat H9c2 cells assessed as suppression of IL-6 in supernatant at 1 uM preincubated for 8 hrs followed by H2O2 addition for 2 hrs by ELISA; procedure, shortened: as §3
[8] = Cardioprotective activity against hypoxia-induced oxidative stress in rat H9c2 cells assessed as reduction in MDA levels at 1 uM preincubated for 8 hrs followed by H2O2 addition for 2 hrs in presence of aspirin by spectrophotometry; procedure, shortened: as §2
[9] = Cardioprotective activity against hypoxia-induced oxidative stress in rat H9c2 cells assessed as antioxidant activity by measuring increase in SOD activity at 1 uM preincubated for 8 hrs followed by H2O2 addition for 2 hrs in presence of aspirin by spectrophotometry; procedure, shortened: as §2
[10] = Cardioprotective activity against hypoxia-induced oxidative stress mediated inflammation in rat H9c2 cells assessed as suppression of TNF-alpha in supernatant at 1 uM preincubated for 8 hrs followed by H2O2 addition for 2 hrs in presence of aspirin by ELISA; procedure, shortened: as §3
[11] = Cardioprotective activity against hypoxia-induced oxidative stress mediated inflammation in rat H9c2 cells assessed as suppression of IL-6 in supernatant at 1 uM preincubated for 8 hrs followed by H2O2 addition for 2 hrs in presence of aspirin by ELISA; procedure, shortened: as §3
[12] = Cardioprotective activity against hypoxia-induced oxidative stress mediated inflammation in rat H9c2 cells assessed as suppression of IL-1beta in supernatant at 1 uM preincubated for 8 hrs followed by H2O2 addition for 2 hrs in presence of aspirin by ELISA; procedure, shortened: as §3
[13] = Cardioprotective activity against hypoxia-induced oxidative stress in rat H9c2 cells assessed as reduction in MDA levels at 1 uM preincubated for 8 hrs followed by H2O2 addition for 2 hrs in presence of leonurine by spectrophotometry; procedure, shortened: as §2
[14] = Cardioprotective activity against hypoxia-induced oxidative stress in rat H9c2 cells assessed as antioxidant activity by measuring increase in SOD activity at 1 uM preincubated for 8 hrs followed by H2O2 addition for 2 hrs in presence of leonurine by spectrophotometry; procedure, shortened: as §2
[15] = Cardioprotective activity against hypoxia-induced oxidative stress mediated inflammation in rat H9c2 cells assessed as suppression of TNF-alpha in supernatant at 1 uM preincubated for 8 hrs followed by H2O2 addition for 2 hrs in presence of leonurine by ELISA; procedure, shortened: as §3
[16] = Cardioprotective activity against hypoxia-induced oxidative stress mediated inflammation in rat H9c2 cells assessed as suppression of IL-6 in supernatant at 1 uM preincubated for 8 hrs followed by H2O2 addition for 2 hrs in presence of leonurine by ELISA; procedure, shortened: as §3
[17] = Cardioprotective activity against hypoxia-induced oxidative stress mediated inflammation in rat H9c2 cells assessed as suppression of IL-1beta in supernatant at 1 uM preincubated for 8 hrs followed by H2O2 addition for 2 hrs in presence of leonurine by ELISA; procedure, shortened: as §3
H9c2 [18] = assay: Cardioprotective activity against hypoxia-induced cytotoxicity in rat H9c2 cells assessed as increase in cell viability at 0.1 uM preincubated for 8 hrs followed by H2O2 addition for 2 hrs by MTT assay; procedure, shortened: as §1
[19] = Cardioprotective activity against hypoxia-induced oxidative stress in rat H9c2 cells assessed as antioxidant activity by measuring reduction in LDH leakage in supernatant at 0.1 uM preincubated for 8 hrs followed by H2O2 addition for 2 hrs by spectrophotometry; procedure, shortened: as §2
[20] = Cardioprotective activity against hypoxia-induced oxidative stress in rat H9c2 cells assessed as antioxidant activity by measuring reduction in MDA levels at 0.1 uM preincubated for 8 hrs followed by H2O2 addition for 2 hrs by spectrophotometry; procedure, shortened: as §2
[21] = Cardioprotective activity against hypoxia-induced oxidative stress in rat H9c2 cells assessed as antioxidant activity by measuring increase in SOD activity at 0.1 uM preincubated for 8 hrs followed by H2O2 addition for 2 hrs by spectrophotometry; procedure, shortened: as §2
[22] = Cardioprotective activity against hypoxia-induced oxidative stress in rat H9c2 cells assessed as antioxidant activity by measuring increase in catalase activity at 0.1 uM preincubated for 8 hrs followed by H2O2 addition for 2 hrs by spectrophotometry; procedure, shortened: as §2
[23] = Cardioprotective activity against hypoxia-induced apoptosis in rat H9c2 cells assessed as reduction in Bax expression at 0.1 uM preincubated for 8 hrs followed by H2O2 addition for 2 hrs by Western blotting analysis
Procedure, shortened: (§4)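 Bax and Bcl-2 protein expression was measured in H9c2 cells pretreated with compound for 8 h, then injured with H2O2 (40 mM) for 2 h. Levels were compared with control and H2O2 model groups. Values are mean ± SEM of more than three independent experiments.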

[24] = Cardioprotective activity against hypoxia-induced apoptosis in rat H9c2 cells assessed as increase in Bcl-2 expression at 0.1 uM preincubated for 8 hrs followed by H2O2 addition for 2 hrs by Western blotting analysis; procedure, shortened: as §4
[25] = Cardioprotective activity against hypoxia-induced apoptosis in rat H9c2 cells assessed as reduction in total apoptotic cells at 0.1 uM preincubated for 8 hrs followed by H2O2 addition for 2 hrs by Annexin-V FITC/propidium iodide staining based flow cytometry
Procedure, shortened: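 After 8 h compound pretreatment, H9c2 cells got a 2 h H2O2 (40 mM) insult. They were stained with Annexin V-FITC/PI and analysed by flow cytometry, counting total apoptotic cells including necrotic cells. Values are mean ± SEM of more than three independent experiments, versus model and control groups.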

[26] = Cardioprotective activity against hypoxia-induced oxidative stress mediated inflammation in rat H9c2 cells assessed as suppression of TNF-alpha in supernatant at 0.1 uM preincubated for 8 hrs followed by H2O2 addition for 2 hrs by ELISA; procedure, shortened: as §3
[27] = Cardioprotective activity against hypoxia-induced oxidative stress mediated inflammation in rat H9c2 cells assessed as suppression of IL-1beta in supernatant at 0.1 uM preincubated for 8 hrs followed by H2O2 addition for 2 hrs by ELISA; procedure, shortened: as §3
[28] = Cardioprotective activity against hypoxia-induced oxidative stress mediated inflammation in rat H9c2 cells assessed as suppression of IL-6 in supernatant at 0.1 uM preincubated for 8 hrs followed by H2O2 addition for 2 hrs by ELISA; procedure, shortened: as §3
H9c2 [29] = assay: Increase in No level in rat H9c2 cells at 0.1 uM preincubated for 8 hrs followed by H2O2 addition for 2 hrs by ELISA
Procedure, shortened: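 NO concentration was measured in the culture supernatant of H9c2 cells. Cells were pretreated with compound for 8 h before 2 h H2O2 (40 mM) exposure. Values are mean ± SEM of more than three independent experiments, versus the model group.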

H9c2 [30] = assay: Cardioprotective activity against hypoxia-induced cytotoxicity in rat H9c2 cells assessed as increase in cell viability at 0.1 to 100 uM preincubated for 8 hrs followed by H2O2 addition for 2 hrs by MTT assay; procedure, shortened: as §1

Measured: Activity

COc1cc(C(=O)OCCCCNC(=N)N)cc(OC)c1O
active: H9c2 [1] | [2] | [3] | [4] | [5] | [6] | [7] | [8] | [9] | [10] | [11] | [12]

CC(=O)Oc1ccccc1C(=O)O
active: H9c2 [1] | [2] | [3] | [4] | [5] | [6] | [7] | [13] | [14] | [15] | [16] | [17]

COc1cc(C(=O)OCCCCNC(=N)N)cc(OC)c1OC(=O)CCNC(=O)c1ccccc1OC(C)=O
active: H9c2 [18] | [19] | [20] | [21] | [22] | [23] | [24] | [25] | [26] | [27] | [28] | H9c2 [29]

COc1cc(C(=O)OCCCCNC(=N)N)cc(OC)c1OC(=O)CCNC(=O)c1ccccc1O
active: H9c2 [30]
